A short description of data set [1]: Induction of insulin secretion in syrian hamster HIT-T15 cells at 40 uM after 1 hr by HTRF assay relative to control. It counts as functional, Mesocricetus auratus. The essentials:
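HIT-T15 hamster pancreatic islet cells were exposed to test compounds at 40 μM, with gliclazide at 100 μM as the positive control. Insulin secretion is expressed relative to untreated control cells. The procedure follows an earlier report. Each experiment was performed three times, and significance was taken at p < 0.01.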

Data set [2] in a line: Cytotoxicity against syrian hamster HIT-T15 cells assessed as decrease in cell viability at 40 uM by MTT assay. It counts as cell-based, Mesocricetus auratus. Background: Formazan colour is commonly taken as a measure of viable cells.

These results are taken from ChEMBL document CHEMBL4266034, “LC-MS-Guided Isolation of Insulin-Secretion-Promoting Monoterpenoid Carbazole Alkaloids from Murraya microphylla” (J Nat Prod, 2018).

In the case of `CC(C)=CCCC1(C)C=Cc2c(c(C)cc3c2[nH]c2cc(OC4(C(C)C)CC=C(C)CC4)ccc23)O1` (centres undefined), in data set [1], the “fold change (FC)” value is recorded as 1.9 - 3.1. Moreover, the Activity entry in data set [2] was “Non-Toxic”.

As for `Cc1cc2c([nH]c3c([C@@]4(C)CC[C@@]5(C(C)C)C[C@H]54)c(O)ccc32)c2c1OC(C)(C)C=C2`, the “fold change (FC)” value in data set [1] is on record as 1.9 - 3.1. The Activity entry in data set [2] was “Non-Toxic”.

For `CC1=C[C@@H](c2c(O)ccc3c2[nH]c2c4c(c(C)cc23)OC(C)(C)C=C4)[C@H](C(C)C)CC1`, the “fold change (FC)” value in data set [1] is listed as 1.9 - 3.1. Further, in data set [2], the Activity entry is “Non-Toxic”.

For `CC(C)=CCC[C@]1(C)C=Cc2c(c(C)cc3c2[nH]c2c([C@@]4(C)CC[C@@]5(C(C)C)C[C@H]54)c(O)ccc23)O1`, the “fold change (FC)” value in data set [1] was 1.9 - 3.1. The Activity result in data set [2] is “Non-Toxic”.

In the case of `COc1cc2c([nH]c3c4c(c(C)cc32)OC(C)(C)C=C4)c([C@@]2(C)CC[C@@]3(C(C)C)C[C@H]32)c1O`, in data set [1], the “fold change (FC)” value is recorded as 1.9 - 3.1. Further, the Activity entry in data set [2] is recorded as “Non-Toxic”.

Regarding `COc1cc2c(cc1OC(C)(C)[C@@H]1CC=C(C)CC1)[nH]c1c3c(c(C)cc12)OC(C)(C)C=C3`, in data set [1], the “fold change (FC)” value was 1.9 - 3.1. Also, the Activity result in data set [2] is given as “Non-Toxic”.

As to `CC1=CCC(Oc2ccc3c(c2)[nH]c2c4c(c(C)cc23)OC(C)(C)C=C4)(C(C)C)CC1` (centres undefined), the “fold change (FC)” value in data set [1] is 1.9 - 3.1. The Activity result in data set [2] was “Non-Toxic”.

Take `Cc1cc2c([nH]c3c([C@]4(C)CC[C@@]5(C(C)C)C[C@H]54)c(O)ccc32)c2c1OC(C)(C)C=C2`: in data set [1], the “fold change (FC)” value is reported as 1.9 - 3.1. In addition, the Activity entry in data set [2] was “Non-Toxic”.

As for `CC(C)=CCC[C@]1(C)C=Cc2c(c(C)cc3c2[nH]c2c([C@@H]4C=C(C)CC[C@H]4C(C)C)c(O)ccc23)O1`, in data set [1], the “fold change (FC)” value is 1.9 - 3.1. In addition, the Activity result in data set [2] is on record as “Non-Toxic”.

In the case of `COc1cc2c(cc1OC1(C(C)C)CC=C(C)CC1)[nH]c1c3c(c(C)cc12)OC(C)(C)C=C3` (centres undefined), the “fold change (FC)” value in data set [1] is 1.9 - 3.1. The Activity result in data set [2] is given as “Non-Toxic”.

In the case of `COc1cc2c([nH]c3c4c(c(C)cc32)OC(C)(C)C=C4)c([C@]2(C)CC[C@@]3(C(C)C)C[C@H]32)c1O`, the “fold change (FC)” value in data set [1] is on record as 1.9 - 3.1. In addition, the Activity result in data set [2] is “Non-Toxic”.

With `COc1cc2c([nH]c3c4c(c(C)cc32)OC(C)(C)C=C4)c([C@@H]2C=C(C)CC[C@H]2C(C)C)c1O`, in data set [1], the “fold change (FC)” value is 1.9 - 3.1. For the same compound, the Activity result in data set [2] is given as “Non-Toxic”.
